This is an account of results in ChEMBL document CHEMBL1157192, “No carrier added synthesis of O-(2'-[18F]fluoroethyl)-L-tyrosine via a novel type of chiral enantiomerically pure precursor, NiII complex of a (S)-tyrosine Schiff base” (Bioorg Med Chem, 2008).

Holding throughout (details): in vivo
Data set [1] has as its system Liver. Kind of data set: Biodistribution in liver of Wistar rat bearing glioma35 rat tumor at 150-180 uCi after 40 mins. The class given is ADME, organism-based. The method in brief:
(§1)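 Male Wistar rats (150–200 g) received 150–180 μCi ([…]) [18F]FET in 0.3 mL isotonic solution via the jugular vein. They were killed at 40 min. Organs were dissected, blotted of blood, weighed and gamma-counted, and values are given as %ID/g, with five rats per time point. Glioma35 homografts grew for 14 days after subcutaneous or intramuscular injection into the right hind limb. Abscesses were raised by turpentine oil (10 μL) into the right hind-limb muscle 24 h before the experiment.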

Data set [2] has as its system Heart. Nature of the data set: Biodistribution in heart of Wistar rat bearing glioma35 rat tumor at 150-180 uCi after 40 mins. The data set is classed as ADME, organism-based. The method in brief:
as §1

The nature of data set [3]: Biodistribution in abscess of Wistar rat bearing turpentine-induced aseptic abscess at 150-180 uCi after 40 mins. The data set is classed as ADME, organism-based. The gist of the method:
as §1

For data set [4], the system named is Brain. Nature of the data set: Biodistribution in brain of Wistar rat bearing glioma35 rat tumor at 150-180 uCi after 40 mins. The data set is classed as ADME, organism-based. The method in brief:
as §1

Data set [5] deals with Muscle tissue. Kind of data set: Biodistribution in muscle of Wistar rat bearing glioma35 rat tumor at 150-180 uCi after 40 mins. The data set is classed as ADME, organism-based. The gist of the method: as §1
Data set [6] can be described thus: Biodistribution in urinary bladder of Wistar rat bearing glioma35 rat tumor at 150-180 uCi after 40 mins. The data set is classed as ADME, organism-based. The gist of the method:
as §1

Data set [7] in a line: Biodistribution in tumor of Wistar rat bearing glioma35 rat tumor at 150-180 uCi after 40 mins. The data set is classed as ADME, organism-based, Neoplasm. The method in brief:
as §1

In data set [8] the test system is Blood. Nature of the data set: Biodistribution in blood of Wistar rat bearing turpentine-induced aseptic abscess at 150-180 uCi after 40 mins. The class given is ADME, organism-based. The gist of the method:
as §1

In data set [9] the test system is Liver. Kind of data set: Biodistribution in liver of Wistar rat bearing turpentine-induced aseptic abscess at 150-180 uCi after 40 mins. The class given is ADME, organism-based. The method in brief: as §1
Data set [10] deals with Muscle tissue. Kind of data set: Biodistribution in muscle of Wistar rat bearing turpentine-induced aseptic abscess at 150-180 uCi after 40 mins. The data set is classed as ADME, organism-based. The gist of the method: as §1
Data set [11] relates to Kidney. Kind of data set: Biodistribution in kidney of Wistar rat bearing turpentine-induced aseptic abscess at 150-180 uCi after 40 mins. The class given is ADME, organism-based. The method in brief: as §1
Data set [12] relates to Brain. Kind of data set: Biodistribution in brain of Wistar rat bearing turpentine-induced aseptic abscess at 150-180 uCi after 40 mins. The data set is classed as ADME, organism-based. The method in brief:
as §1

The subject of data set [13] is Kidney. Nature of the data set: Biodistribution in kidney of Wistar rat bearing glioma35 rat tumor at 150-180 uCi after 40 mins. The data set is classed as ADME, organism-based. The method in brief:
as §1

Data set [14] can be described thus: Biodistribution in urinary bladder of Wistar rat bearing turpentine-induced aseptic abscess at 150-180 uCi after 40 mins. The class given is ADME, organism-based. The method in brief:
as §1

In data set [15] the test system is Blood. Kind of data set: Biodistribution in blood of Wistar rat bearing glioma35 rat tumor at 150-180 uCi after 40 mins. The class given is ADME, organism-based. The gist of the method: as §1
Data set [16] concerns Heart. Nature of the data set: Biodistribution in heart of Wistar rat bearing turpentine-induced aseptic abscess at 150-180 uCi after 40 mins. The class given is ADME, organism-based. The gist of the method: as §1

Regarding `N[C@@H](Cc1ccc(OCC[18F])cc1)C(=O)O` [FLORETYROSINE F18], the Drug uptake with Liver [1] was 1.03 % ID/g; in the data set on Heart [2] it was 0.98 % ID/g; in [3] it was 1.75 % ID/g; with Brain [4] it was 0.54 % ID/g; in the data set with Muscle tissue [5], 0.84 % ID/g; in [6] it was 2.51 % ID/g. Further, the Drug uptake in data set [7] came out at 2.53 % ID/g; in the data set on Blood [8], 1.45 % ID/g; in the data set on Liver [9], 1.24 % ID/g; in the data set on Muscle tissue [10], 1.32 % ID/g; in the data set with Kidney [11], 1.58 % ID/g; in the data set with Brain [12], 1 % ID/g. Besides, the Drug uptake in the data set on Kidney [13] was found to be 0.86 % ID/g; in data set [14], 3.94 % ID/g; in the data set on Blood [15], 1.24 % ID/g; in the data set on Heart [16], 1.47 % ID/g.
